Test results reported in ChEMBL document CHEMBL3352456, “Design, synthesis and biological activity of a novel Rutin analogue with improved lipid soluble properties” (Bioorg Med Chem, 2015).
Activity calls are given as the source filed them. The rule behind the calls is not given here.

Assays:
[1] = Octanol-water partition coefficient, log P of the compound at 5 mg/20 ml after 30 mins by spectrophotometric analysis; assay type: physicochemical
How it was run: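 Octanol and water (pH 6), 20 mL each, stirred 30 min at 25 °C, then centrifuged 10 min at 4,000 rpm. Compound concentration in each phase measured spectrophotometrically at 360 nm. LogP = log of the octanol/water concentration ratio.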

Epidermophyton floccosum [2] = experiment: Antifungal activity against Epidermophyton floccosum (Hartz) Langeron and Milochevitch CBS 358.93 assessed as growth inhibition at 20 ug/ml measured on day 7 by sabouraud dextrose agar diffusion method relative to control; assay type: functional
How it was run: (§1)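 Dermatophyte strains kept on Sabouraud dextrose agar slants. Mycelium disks (10 mm) from a stationary-phase culture grown at 26 ± 1 °C on cellophane over SDA to log phase, then moved onto SDA containing compound added from DMSO stock at 45 °C (final DMSO 0.1%; DMSO-only controls). Colony diameter measured daily for 7 days. % inhibition = (dex − dex')/dex × 100. Three replicates per concentration; mean of three independent experiments.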

Trichophyton rubrum [3] = experiment: Antifungal activity against Trichophyton rubrum (Castellani) Sabouraud IHME 4321 assessed as growth inhibition at 20 ug/ml measured on day 7 by sabouraud dextrose agar diffusion method relative to control; assay type: functional; details: (Castellani) Sabouraud IHME 4321, 168 h, read-out: GI; how it was run: as §1
Trichophyton tonsurans [4] = experiment: Antifungal activity against Trichophyton tonsurans Malmsten CBS 483.76 assessed as growth inhibition at 20 ug/ml measured on day 7 by sabouraud dextrose agar diffusion method relative to control; assay type: functional; details: Malmsten CBS 483.76, 168 h, read-out: GI; how it was run: as §1
Trichophyton violaceum [5] = experiment: Antifungal activity against Trichophyton violaceum Malmsten CBS 459.61 assessed as growth inhibition at 20 ug/ml measured on day 7 by sabouraud dextrose agar diffusion method relative to control; assay type: functional; details: Malmsten CBS 459.61, 168 h, read-out: GI; how it was run: as §1
[6] = system: Trichophyton mentagrophytes; experiment: Antifungal activity against Trichophyton mentagrophytes (Robin) Blanchard CBS 160.66 assessed as growth inhibition at 20 ug/ml measured on day 7 by sabouraud dextrose agar diffusion method relative to control; assay type: functional; details: (Robin) Blanchard CBS 160.66, 168 h, read-out: GI; how it was run: as §1
Nannizzia gypsea [7] = experiment: Antifungal activity against Microsporum gypseum (Bodin) Guiart and Grigorakis IHME 3999 assessed as growth inhibition at 20 ug/ml measured on day 7 by sabouraud dextrose agar diffusion method relative to control; assay type: functional; details: (Bodin) Guiart and Grigorakis IHME 3999, 168 h, read-out: GI; how it was run: as §1
Paraphyton cookei [8] = experiment: Antifungal activity against Nannizzia cajetani Ajello CBS 495.70 assessed as growth inhibition at 20 ug/ml measured on day 7 by sabouraud dextrose agar diffusion method relative to control; assay type: functional; details: Ajello CBS 495.70, 168 h, read-out: GI; how it was run: as §1
[9] = Antifungal activity against Microsporum canis Bodin CBS 4727 assessed as growth inhibition at 20 ug/ml measured on day 7 by sabouraud dextrose agar diffusion method relative to control; assay type: functional; how it was run: as §1
Nannizzia gypsea [10] = experiment: Antifungal activity against Nannizzia gypsea (Bodin) Guiart et Grigoraki CBS 286.63 assessed as growth inhibition at 20 ug/ml measured on day 7 by sabouraud dextrose agar diffusion method relative to control; assay type: functional; details: (Bodin) Guiart et Grigoraki CBS 286.63, 168 h, read-out: GI; how it was run: as §1
Epidermophyton floccosum [11] = experiment: Antifungal activity against Epidermophyton floccosum (Hartz) Langeron and Milochevitch CBS 358.93 assessed as growth inhibition at 100 ug/ml measured on day 7 by sabouraud dextrose agar diffusion method relative to control; assay type: functional; how it was run: as §1
Trichophyton rubrum [12] = experiment: Antifungal activity against Trichophyton rubrum (Castellani) Sabouraud IHME 4321 assessed as growth inhibition at 100 ug/ml measured on day 7 by sabouraud dextrose agar diffusion method relative to control; assay type: functional; details: (Castellani) Sabouraud IHME 4321, 168 h, read-out: GI; how it was run: as §1
Trichophyton tonsurans [13] = experiment: Antifungal activity against Trichophyton tonsurans Malmsten CBS 483.76 assessed as growth inhibition at 100 ug/ml measured on day 7 by sabouraud dextrose agar diffusion method relative to control; assay type: functional; details: Malmsten CBS 483.76, 168 h, read-out: GI; how it was run: as §1
Trichophyton violaceum [14] = experiment: Antifungal activity against Trichophyton violaceum Malmsten CBS 459.61 assessed as growth inhibition at 100 ug/ml measured on day 7 by sabouraud dextrose agar diffusion method relative to control; assay type: functional; details: Malmsten CBS 459.61, 168 h, read-out: GI; how it was run: as §1
[15] = system: Trichophyton mentagrophytes; experiment: Antifungal activity against Trichophyton mentagrophytes (Robin) Blanchard CBS 160.66 assessed as growth inhibition at 100 ug/ml measured on day 7 by sabouraud dextrose agar diffusion method relative to control; assay type: functional; details: (Robin) Blanchard CBS 160.66, 168 h, read-out: GI; how it was run: as §1
Nannizzia gypsea [16] = experiment: Antifungal activity against Microsporum gypseum (Bodin) Guiart and Grigorakis IHME 3999 assessed as growth inhibition at 100 ug/ml measured on day 7 by sabouraud dextrose agar diffusion method relative to control; assay type: functional; details: (Bodin) Guiart and Grigorakis IHME 3999, 168 h, read-out: GI; how it was run: as §1
Paraphyton cookei [17] = experiment: Antifungal activity against Nannizzia cajetani Ajello CBS 495.70 assessed as growth inhibition at 100 ug/ml measured on day 7 by sabouraud dextrose agar diffusion method relative to control; assay type: functional; details: Ajello CBS 495.70, 168 h, read-out: GI; how it was run: as §1
[18] = Antifungal activity against Microsporum canis Bodin CBS 4727 assessed as growth inhibition at 100 ug/ml measured on day 7 by sabouraud dextrose agar diffusion method relative to control; assay type: functional; how it was run: as §1
Nannizzia gypsea [19] = experiment: Antifungal activity against Nannizzia gypsea (Bodin) Guiart et Grigoraki CBS 286.63 assessed as growth inhibition at 100 ug/ml measured on day 7 by sabouraud dextrose agar diffusion method relative to control; assay type: functional; details: (Bodin) Guiart et Grigoraki CBS 286.63, 168 h, read-out: GI; how it was run: as §1
[20] = biological target: Nuclear factor NF-kappa-B complex (Homo sapiens) (UniProt Q00653+P19838+Q04206); experiment: Inhibition of NF-kappaB (unknown origin)/32P-labeled oligonucleotide interaction at 0.1 to 10 mM after 20 mins by electrophoretic mobility shift assay; assay type: protein-complex assay
Chain of Nuclear factor NF-kappa-B complex (Homo sapiens) (P19838 whole entry, looked up): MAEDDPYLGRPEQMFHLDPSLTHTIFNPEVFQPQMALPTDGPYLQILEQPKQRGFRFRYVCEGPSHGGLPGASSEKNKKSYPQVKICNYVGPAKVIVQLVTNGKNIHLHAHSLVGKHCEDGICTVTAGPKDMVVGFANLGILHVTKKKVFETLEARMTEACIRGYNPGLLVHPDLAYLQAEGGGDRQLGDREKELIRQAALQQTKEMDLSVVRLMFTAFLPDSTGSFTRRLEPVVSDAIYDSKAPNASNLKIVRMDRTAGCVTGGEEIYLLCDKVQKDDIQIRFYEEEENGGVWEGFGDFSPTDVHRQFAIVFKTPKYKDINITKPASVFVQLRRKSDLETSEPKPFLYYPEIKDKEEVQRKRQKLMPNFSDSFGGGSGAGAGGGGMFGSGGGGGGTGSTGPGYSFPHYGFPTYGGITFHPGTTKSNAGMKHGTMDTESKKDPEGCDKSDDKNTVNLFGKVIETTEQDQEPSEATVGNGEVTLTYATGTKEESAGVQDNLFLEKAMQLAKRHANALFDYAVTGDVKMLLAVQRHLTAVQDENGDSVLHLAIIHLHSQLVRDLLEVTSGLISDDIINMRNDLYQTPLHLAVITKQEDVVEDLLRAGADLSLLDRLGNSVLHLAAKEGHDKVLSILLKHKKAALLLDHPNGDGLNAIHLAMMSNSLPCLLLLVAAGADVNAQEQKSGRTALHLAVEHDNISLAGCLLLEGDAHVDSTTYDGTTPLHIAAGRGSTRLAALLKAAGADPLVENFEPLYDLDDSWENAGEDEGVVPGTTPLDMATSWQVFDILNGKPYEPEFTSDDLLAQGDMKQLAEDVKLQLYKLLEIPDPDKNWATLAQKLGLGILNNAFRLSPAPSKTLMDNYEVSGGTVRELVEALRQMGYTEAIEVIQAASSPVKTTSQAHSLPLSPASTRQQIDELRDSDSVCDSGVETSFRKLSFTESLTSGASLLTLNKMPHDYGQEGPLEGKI
Chain of Nuclear factor NF-kappa-B complex (Homo sapiens) (Q00653 whole entry, looked up): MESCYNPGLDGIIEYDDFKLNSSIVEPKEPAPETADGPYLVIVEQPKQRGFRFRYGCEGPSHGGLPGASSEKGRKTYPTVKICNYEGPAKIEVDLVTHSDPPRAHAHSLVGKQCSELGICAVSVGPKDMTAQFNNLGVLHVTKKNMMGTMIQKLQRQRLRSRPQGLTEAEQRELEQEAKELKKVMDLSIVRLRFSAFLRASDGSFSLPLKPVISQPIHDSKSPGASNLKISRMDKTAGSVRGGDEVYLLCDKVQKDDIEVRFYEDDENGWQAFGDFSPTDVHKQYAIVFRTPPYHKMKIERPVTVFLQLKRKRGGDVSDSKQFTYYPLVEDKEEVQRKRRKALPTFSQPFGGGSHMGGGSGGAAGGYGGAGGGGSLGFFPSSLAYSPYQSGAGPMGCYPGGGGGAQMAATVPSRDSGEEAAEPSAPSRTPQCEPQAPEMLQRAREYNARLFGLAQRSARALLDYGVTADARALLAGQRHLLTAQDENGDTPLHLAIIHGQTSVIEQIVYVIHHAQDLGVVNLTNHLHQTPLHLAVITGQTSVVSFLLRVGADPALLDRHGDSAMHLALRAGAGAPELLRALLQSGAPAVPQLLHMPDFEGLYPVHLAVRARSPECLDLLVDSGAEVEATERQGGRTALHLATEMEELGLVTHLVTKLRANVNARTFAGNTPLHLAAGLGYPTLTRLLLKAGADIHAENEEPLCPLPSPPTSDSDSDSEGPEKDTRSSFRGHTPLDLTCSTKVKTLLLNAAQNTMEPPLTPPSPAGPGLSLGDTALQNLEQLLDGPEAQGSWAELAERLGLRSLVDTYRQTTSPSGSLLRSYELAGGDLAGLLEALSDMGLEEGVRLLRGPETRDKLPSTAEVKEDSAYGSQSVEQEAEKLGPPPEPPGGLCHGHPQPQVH
Chain of Nuclear factor NF-kappa-B complex (Homo sapiens) (Q04206 whole entry, looked up): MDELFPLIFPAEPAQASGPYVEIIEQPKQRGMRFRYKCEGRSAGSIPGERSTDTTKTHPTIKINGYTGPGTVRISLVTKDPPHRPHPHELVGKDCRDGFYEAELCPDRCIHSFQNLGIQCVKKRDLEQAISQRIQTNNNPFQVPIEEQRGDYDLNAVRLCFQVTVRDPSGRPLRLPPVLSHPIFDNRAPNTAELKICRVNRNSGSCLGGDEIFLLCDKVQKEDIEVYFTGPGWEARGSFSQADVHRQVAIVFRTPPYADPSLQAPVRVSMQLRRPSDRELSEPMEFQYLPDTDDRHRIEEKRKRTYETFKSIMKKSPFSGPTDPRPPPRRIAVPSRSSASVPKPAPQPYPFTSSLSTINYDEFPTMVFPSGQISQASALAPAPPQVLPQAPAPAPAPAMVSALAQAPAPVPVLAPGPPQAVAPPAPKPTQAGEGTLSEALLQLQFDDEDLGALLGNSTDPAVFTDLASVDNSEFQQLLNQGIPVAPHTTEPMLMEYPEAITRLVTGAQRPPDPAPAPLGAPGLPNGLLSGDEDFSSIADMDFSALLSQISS
How it was run: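 Probe was a double-stranded 32P-labelled oligonucleotide (0.25 ng) in buffer of 10% glycerol, 0.05% NP-40, 10 mM Tris-HCl pH 7.5, 50 mM NaCl, 0.5 mM DTT and 10 mM MgCl2. Compound and probe were bound for 20 min at room temperature, then recombinant NF-kappaB p50 was added for a further 20 min. Samples were run on 6% polyacrylamide in 0.25× TBE at 200 V.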

K562 [21] = experiment: Induction of apoptosis in human K562 cells assessed as live cells at 5 uM after 3 days by Annexin-V staining-based assay (reference value: 87.33%); assay type: functional
K562 [22] = experiment: Induction of apoptosis in human K562 cells assessed as live cells at 10 uM after 3 days by Annexin-V staining-based assay (reference value: 87.33%); assay type: functional
K562 [23] = experiment: Induction of apoptosis in human K562 cells assessed as early apoptotic cells at 5 uM after 3 days by Annexin-V staining-based assay (reference value: 5.41%); assay type: functional
K562 [24] = experiment: Induction of apoptosis in human K562 cells assessed as early apoptotic cells at 10 uM after 3 days by Annexin-V staining-based assay (reference value: 5.41%); assay type: functional
K562 [25] = experiment: Induction of apoptosis in human K562 cells assessed as late apoptotic cells at 5 uM after 3 days by Annexin-V staining-based assay (reference value: 5.96%); assay type: functional
K562 [26] = experiment: Induction of apoptosis in human K562 cells assessed as late apoptotic cells at 10 uM after 3 days by Annexin-V staining-based assay (reference value: 5.96%); assay type: functional
K562 [27] = experiment: Induction of apoptosis in human K562 cells assessed as dead cells at 5 uM after 3 days by Annexin-V staining-based assay (reference value: 1.29%); assay type: functional
K562 [28] = experiment: Induction of apoptosis in human K562 cells assessed as dead cells at 10 uM after 3 days by Annexin-V staining-based assay (reference value: 1.29%); assay type: functional
K562 [29] = experiment: Induction of apoptosis in human K562 cells assessed as apoptotic cells at 5 uM after 3 days by Annexin-V staining-based assay (reference value: 11.37%); assay type: functional
K562 [30] = experiment: Induction of apoptosis in human K562 cells assessed as apoptotic cells at 10 uM after 3 days by Annexin-V staining-based assay (reference value: 11.37%); assay type: functional
[31] = Antioxidant activity assessed as superoxide anion radical scavenging by photochemiluminescence method relative to trolox; assay type: physicochemical
How it was run: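 Superoxide was generated photochemically from luminol under UV light (351 nm). Lag time (water-soluble, ACW) or integrated light emission over 180 s (lipid-soluble, ACL) was compared with a Trolox standard curve. Samples were centrifuged 5 min at 16000 g and diluted 1:40 in water (ACW) or methanol (ACL). Triplicate determinations.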

[32] = Antioxidant activity assessed as inhibition of AAPH-induced peroxyl radical generation by oxygen radical absorbance capacity assay relative to trolox; assay type: physicochemical
How it was run: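 Run at 37 °C and pH 7.4 with fluorescein (85 nM) as the probe and AAPH as the peroxyl radical source. Compounds were dissolved fresh in PBS. Fluorescence read at ex 485/em 538 nm every 5 min for up to 30 min after AAPH addition. Net area under the decay curve (blank minus sample) was calibrated against Trolox at 10–50 μM and given as Trolox equivalents.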

[33] = Antioxidant activity assessed as superoxide anion radical scavenging by photochemiluminescence method relative to trolox using formulation containing O/W; assay type: physicochemical
K562 [34] = experiment: Antiproliferative activity against human K562 cells assessed as cell number after 3 days by Coulter counter; details: K562, 72 h

With `CCC(=O)O[C@@H]1[C@@H](OC(=O)CC)[C@H](C)O[C@@H](OC[C@H]2O[C@@H](Oc3c(-c4ccc(O)c(O)c4)oc4cc(O)cc(O)c4c3=O)[C@H](OC(=O)CC)[C@@H](OC(=O)CC)[C@@H]2OC(=O)CC)[C@@H]1OC(=O)CC` as the compound, how does the logP at 0.5 h [1] read?
The logP at 0.5 h was 1.09.

What about the “growth inhibition (GI)” value (Epidermophyton floccosum [2]) of the same compound?
The value was “inactive”.

What about the inhibition of growth at 20 µg/mL (Trichophyton rubrum [3]) of the same compound?
Its inhibition of growth at 20 µg/mL is 3.5%.

What about the inhibition of growth at 20 µg/mL (Trichophyton tonsurans [4]) of the same compound?
The inhibition of growth at 20 µg/mL was 5.4%.

And the inhibition of growth at 20 µg/mL (Trichophyton violaceum [5])?
Its inhibition of growth at 20 µg/mL is 10.7%.

And the inhibition of growth at 20 µg/mL [6]?
The inhibition of growth at 20 µg/mL was 0%.

And the inhibition of growth at 20 µg/mL (Nannizzia gypsea [7])?
The inhibition of growth at 20 µg/mL was 5.4%.

What about the inhibition of growth at 20 µg/mL (Paraphyton cookei [8]) of the same compound?
Its inhibition of growth at 20 µg/mL is 0.6%.

And the “growth inhibition (GI)” value [9]?
The value was “inactive”.

What about the inhibition of growth at 20 µg/mL (Nannizzia gypsea [10]) of the same compound?
Its inhibition of growth at 20 µg/mL is 1.9%.

And the “growth inhibition (GI)” value (Epidermophyton floccosum [11])?
The value was “inactive”.

What about the inhibition of growth at 100 µg/mL (Trichophyton rubrum [12]) of the same compound?
The inhibition of growth at 100 µg/mL was 4.3%.

And the inhibition of growth at 100 µg/mL (Trichophyton tonsurans [13])?
Its inhibition of growth at 100 µg/mL is 17.8%.

And the inhibition of growth at 100 µg/mL (Trichophyton violaceum [14])?
Its inhibition of growth at 100 µg/mL is 15.8%.

And the inhibition of growth at 100 µg/mL [15]?
Its inhibition of growth at 100 µg/mL is 5.7%.

What about the inhibition of growth at 100 µg/mL (Nannizzia gypsea [16]) of the same compound?
Its inhibition of growth at 100 µg/mL is 9.9%.

What about the inhibition of growth at 100 µg/mL (Paraphyton cookei [17]) of the same compound?
Its inhibition of growth at 100 µg/mL is 3.5%.

What about the growth inhibition (GI) [18] of the same compound?
The growth inhibition (GI) was 0%.

And the inhibition of growth at 100 µg/mL (Nannizzia gypsea [19])?
Its inhibition of growth at 100 µg/mL is 7.9%.

And the inhibition [20]?
Its inhibition is “Active”.

What about the Activity (K562 [21]) of the same compound?
The Activity was 79.75%.

What about the Activity (K562 [22]) of the same compound?
Its Activity is 71.2%.

What about the Activity (K562 [23]) of the same compound?
The Activity was 12.35%.

And the Activity (K562 [24])?
The Activity was 11.64%.

And the Activity (K562 [25])?
Its Activity is 5.35%.

What about the Activity (K562 [26]) of the same compound?
Its Activity is 15.82%.

And the Activity (K562 [27])?
Its Activity is 2.55%.

And the Activity (K562 [28])?
Its Activity is 1.34%.

What about the Activity (K562 [29]) of the same compound?
The Activity was 17.7%.

What about the Activity (K562 [30]) of the same compound?
Its Activity is 27.46%.

What about the Activity [31] of the same compound?
The Activity was 1232.67 µmol/g.

What about the Activity [32] of the same compound?
Its Activity is 728.61 µmol/g.

What about the Activity [33] of the same compound?
The Activity was 3.81 µmol/g.

What about the IC50 (K562 [34]) of the same compound?
The IC50 was 7.17 µM.
